Results from ChEMBL document CHEMBL4619818, “Mining Public Domain Data to Develop Selective DYRK1A Inhibitors” (ACS Med Chem Lett, 2020).
Converted amounts (≈) assume the structure as drawn.

Legend:
[1] = target: T1, Dual specificity tyrosine-phosphorylation-regulated kinase 1A (Homo sapiens, UniProt Q13627); test: Inhibition of recombinant human N-terminal Hex-tagged DYRK1A (127 to 485 residues) expressed in Escherichia coli BL21 (DE3) incubated for 1.5 hrs by TR-FRET assay
[2] = target: T1, Dual specificity tyrosine-phosphorylation-regulated kinase 1A; test: Inhibition of DYRK1A (unknown origin) at 1 uM by PanQinase assay relative to control
[3] = target: Cyclin-dependent kinase 2 (Homo sapiens) (UniProt P24941); test: Inhibition of CDK2 (unknown origin) at 1 uM by PanQinase assay relative to control
[4] = target: T1, Dual specificity tyrosine-phosphorylation-regulated kinase 1A; test: Binding affinity to DYRK1A (unknown origin) assessed as dissociation constant measured for 60 to 300 sec by SPR analysis
[5] = Efflux ratio of apparent permeability from basolateral to apical side over apical to basolateral side in dog MDCK-MDR1 cells; type: ADME, cell-based, Canis lupus familiaris
How it was run: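 MDCK cells transfected with human MDR1 gene (Cyprotex assay); permeability coefficient (Papp) measured in both directions, apical to basolateral and basolateral to apical; efflux ratio taken as mean Papp B2A divided by mean Papp A2B.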

[6] = Thermodynamic solubility of compound at pH 6.8; type: physicochemical; conditions: buffer, read-out: Therm_solubility
How it was run: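 Thermodynamic (intrinsic) solubility by shake-flask method in PBS buffer at pH 6.8. Reported in mg/mL from a single experiment.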

[7] = target: Glycogen synthase kinase-3 beta (Homo sapiens) (UniProt P49841); test: Inhibition of recombinant human full length GSK3beta (1 to 433 residues) expressed in mammalian expression system at 1 uM by DiscoverX competition binding assay relative to control
How it was run: (§1)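 Competition binding assay with test compound at 1 µM inhibitor concentration. Result expressed as percent inhibition, single determination (n=1). The kinome-wide panel also gave a selectivity score, S-Score(40).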

[8] = Metabolic stability in human liver microsomes assessed as intrinsic clearance; type: ADME, Microsome; conditions: read-out: CLH
How it was run: (§2)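 Microsomal incubations with human or rat liver microsomes. Intrinsic clearance given in µL/min/mg; values are the mean of n = 2.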

[9] = Apparent permeability from apical to basolateral side in dog MDCK-MDR1 cells; type: ADME, cell-based, Canis lupus familiaris
How it was run: (§3)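 MDCK cells transfected with human MDR1 gene. Apparent permeability coefficient (Papp, 10^-6 cm/s) measured across the cell layer in each direction, apical to basolateral and basolateral to apical. Mean values reported; efflux ratio taken as Papp B2A / Papp A2B.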

[10] = target: Cyclin-dependent kinase 2 (Homo sapiens) (UniProt P24941); test: Inhibition of recombinant human full length CDK2 (1 to 298 residues) expressed in bacterial expression system at 1 uM by DiscoverX competition binding assay relative to control; how it was run: as §1
[11] = target: T1, Dual specificity tyrosine-phosphorylation-regulated kinase 1A; test: Inhibition of recombinant human DYRK1A (129 to 509 residues) expressed in mammalian expression system at 1 uM by DiscoverX competition binding assay relative to control; how it was run: as §1
[12] = target: T2, Dual specificity tyrosine-phosphorylation-regulated kinase 2 (Homo sapiens) (UniProt Q92630); test: Inhibition of recombinant human full length DYRK2 (1 to 528 residues) expressed in mammalian expression system at 1 uM by DiscoverX competition binding assay relative to control; how it was run: as §1
T2 sequence (whole entry): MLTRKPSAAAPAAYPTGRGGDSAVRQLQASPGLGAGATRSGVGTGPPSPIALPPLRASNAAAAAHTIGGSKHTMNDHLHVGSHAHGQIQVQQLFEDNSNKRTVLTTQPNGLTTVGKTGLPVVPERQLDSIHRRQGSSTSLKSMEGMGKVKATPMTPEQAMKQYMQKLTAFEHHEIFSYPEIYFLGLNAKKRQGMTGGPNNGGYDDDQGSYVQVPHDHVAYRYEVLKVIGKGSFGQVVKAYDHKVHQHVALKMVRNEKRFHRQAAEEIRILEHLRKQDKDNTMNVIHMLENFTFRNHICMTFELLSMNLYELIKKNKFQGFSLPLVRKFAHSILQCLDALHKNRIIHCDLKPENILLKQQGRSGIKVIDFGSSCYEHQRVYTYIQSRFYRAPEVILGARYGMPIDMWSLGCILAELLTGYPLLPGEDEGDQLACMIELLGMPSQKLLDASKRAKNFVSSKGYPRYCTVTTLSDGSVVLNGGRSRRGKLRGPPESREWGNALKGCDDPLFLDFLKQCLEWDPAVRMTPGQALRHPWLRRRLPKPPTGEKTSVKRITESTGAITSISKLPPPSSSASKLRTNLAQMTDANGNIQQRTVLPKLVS

[13] = target: Dual specificity protein kinase CLK1 (Homo sapiens) (UniProt P49759); test: Inhibition of recombinant human full length CLK1 (1 to 484 residues) expressed in bacterial expression system at 1 uM by DiscoverX competition binding assay relative to control; how it was run: as §1
[14] = Apparent permeability from basolateral to apical side in dog MDCK-MDR1 cells; type: ADME, cell-based, Canis lupus familiaris; how it was run: as §3
[15] = Metabolic stability in rat liver microsomes assessed as intrinsic clearance; type: ADME, Microsome; conditions: read-out: CLH; how it was run: as §2
[16] = target: Dual specificity tyrosine-phosphorylation-regulated kinase 1B (Homo sapiens) (UniProt Q9Y463); test: Inhibition of recombinant human full length DYRK1B (1 to 629 residues) expressed in bacterial expression system at 1 uM by DiscoverX competition binding assay relative to control; how it was run: as §1
[17] = target: Dual specificity protein kinase CLK3 (Homo sapiens) (UniProt P49761); test: Inhibition of recombinant human full length CLK3 (1 to 490 residues) expressed in bacterial expression system at 1 uM by DiscoverX competition binding assay relative to control; how it was run: as §1
[18] = target: Dual specificity protein kinase CLK2 (Homo sapiens) (UniProt P49760); test: Inhibition of recombinant human partial length CLK2 (144 to 484 residues) expressed in bacterial expression system at 1 uM by DiscoverX competition binding assay relative to control; how it was run: as §1
Dual specificity protein kinase CLK2 (Homo sapiens), sequence (P49760 whole entry, looked up, the tested form may be a part): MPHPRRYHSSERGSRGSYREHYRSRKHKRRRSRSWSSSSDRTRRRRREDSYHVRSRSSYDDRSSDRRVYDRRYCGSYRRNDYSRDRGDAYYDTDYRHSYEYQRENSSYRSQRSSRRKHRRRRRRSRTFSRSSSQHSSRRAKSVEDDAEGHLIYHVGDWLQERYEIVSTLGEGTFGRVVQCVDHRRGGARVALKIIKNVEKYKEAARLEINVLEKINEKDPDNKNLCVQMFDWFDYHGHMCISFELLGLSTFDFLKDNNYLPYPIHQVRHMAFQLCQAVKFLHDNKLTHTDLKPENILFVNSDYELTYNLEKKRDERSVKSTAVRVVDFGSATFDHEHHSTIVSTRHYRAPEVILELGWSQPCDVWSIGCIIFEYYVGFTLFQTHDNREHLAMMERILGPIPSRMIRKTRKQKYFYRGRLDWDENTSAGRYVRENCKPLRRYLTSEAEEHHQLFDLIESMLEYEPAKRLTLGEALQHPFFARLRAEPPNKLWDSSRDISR

Dual specificity tyrosine-phosphorylation-regulated kinase 1B (Homo sapiens), sequence (Q9Y463 whole entry, looked up, the tested form may be a part): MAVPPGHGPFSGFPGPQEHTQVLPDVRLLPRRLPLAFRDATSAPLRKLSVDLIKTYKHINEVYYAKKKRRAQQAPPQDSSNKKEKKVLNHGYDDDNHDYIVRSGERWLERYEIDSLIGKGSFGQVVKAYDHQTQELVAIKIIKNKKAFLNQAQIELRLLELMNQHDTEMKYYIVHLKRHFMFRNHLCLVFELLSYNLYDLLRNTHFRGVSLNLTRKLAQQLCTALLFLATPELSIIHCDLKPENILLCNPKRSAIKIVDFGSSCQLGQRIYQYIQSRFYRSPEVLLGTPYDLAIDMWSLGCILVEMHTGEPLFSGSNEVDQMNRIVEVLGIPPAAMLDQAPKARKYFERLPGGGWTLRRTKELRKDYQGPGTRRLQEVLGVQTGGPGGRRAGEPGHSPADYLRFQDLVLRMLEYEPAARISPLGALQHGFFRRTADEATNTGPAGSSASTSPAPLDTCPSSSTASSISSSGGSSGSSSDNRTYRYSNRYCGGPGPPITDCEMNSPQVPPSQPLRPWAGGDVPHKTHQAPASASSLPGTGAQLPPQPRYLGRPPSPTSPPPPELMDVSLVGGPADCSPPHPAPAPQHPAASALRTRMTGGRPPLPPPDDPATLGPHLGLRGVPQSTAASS
Glycogen synthase kinase-3 beta (Homo sapiens), sequence (P49841 whole entry, looked up, the tested form may be a part): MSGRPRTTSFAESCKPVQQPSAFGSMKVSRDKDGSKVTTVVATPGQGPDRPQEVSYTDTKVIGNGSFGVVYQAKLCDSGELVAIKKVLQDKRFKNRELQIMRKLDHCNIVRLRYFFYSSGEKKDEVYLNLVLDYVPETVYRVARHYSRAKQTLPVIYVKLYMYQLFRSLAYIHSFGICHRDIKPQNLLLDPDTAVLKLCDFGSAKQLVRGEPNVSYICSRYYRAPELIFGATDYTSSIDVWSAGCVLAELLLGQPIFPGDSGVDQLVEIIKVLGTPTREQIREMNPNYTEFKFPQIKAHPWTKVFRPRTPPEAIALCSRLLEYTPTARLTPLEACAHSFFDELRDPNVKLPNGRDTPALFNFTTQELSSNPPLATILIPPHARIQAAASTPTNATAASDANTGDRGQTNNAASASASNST
Dual specificity protein kinase CLK3 (Homo sapiens), sequence (P49761 whole entry, looked up, the tested form may be a part): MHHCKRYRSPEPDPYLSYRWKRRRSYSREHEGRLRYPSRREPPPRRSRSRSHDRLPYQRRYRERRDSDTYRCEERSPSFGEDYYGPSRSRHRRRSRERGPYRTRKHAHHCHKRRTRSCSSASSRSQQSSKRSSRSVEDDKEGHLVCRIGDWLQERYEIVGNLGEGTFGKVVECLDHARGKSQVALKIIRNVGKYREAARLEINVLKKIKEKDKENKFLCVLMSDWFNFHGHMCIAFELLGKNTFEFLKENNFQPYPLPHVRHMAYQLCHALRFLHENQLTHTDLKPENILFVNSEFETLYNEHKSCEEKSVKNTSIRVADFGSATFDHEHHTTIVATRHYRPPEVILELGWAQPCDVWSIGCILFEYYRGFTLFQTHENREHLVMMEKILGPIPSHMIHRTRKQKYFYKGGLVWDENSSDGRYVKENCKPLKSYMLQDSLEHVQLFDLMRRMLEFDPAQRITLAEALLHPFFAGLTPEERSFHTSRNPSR
Dual specificity protein kinase CLK1 (Homo sapiens), sequence (P49759 whole entry, looked up, the tested form may be a part): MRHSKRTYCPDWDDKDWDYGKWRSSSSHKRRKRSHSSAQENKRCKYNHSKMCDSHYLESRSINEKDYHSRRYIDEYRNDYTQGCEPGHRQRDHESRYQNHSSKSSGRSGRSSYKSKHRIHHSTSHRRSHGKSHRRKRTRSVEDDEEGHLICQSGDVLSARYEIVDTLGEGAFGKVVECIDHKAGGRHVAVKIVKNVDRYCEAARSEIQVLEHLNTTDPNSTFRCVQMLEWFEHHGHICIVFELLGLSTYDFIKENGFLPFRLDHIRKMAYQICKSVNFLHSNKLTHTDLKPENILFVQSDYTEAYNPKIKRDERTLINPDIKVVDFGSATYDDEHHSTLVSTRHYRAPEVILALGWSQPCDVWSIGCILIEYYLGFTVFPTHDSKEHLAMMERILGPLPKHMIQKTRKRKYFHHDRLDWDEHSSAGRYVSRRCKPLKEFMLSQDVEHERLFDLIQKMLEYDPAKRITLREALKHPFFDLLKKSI

With `COc1cccc(N(C)c2nccc(-c3cnn4ncccc34)n2)c1` the IC50 [1] was 97 nM.
`N#Cc1ccc(Nc2nccc(-c3cnn4ncccc34)n2)cc1` gave an IC50 [1] of 103 nM.
`c1ccc(Nc2nccc(-c3cnn4ncccc34)n2)cc1` gave an inhibition [2] of 97%, an inhibition [3] of 98% and an IC50 [1] of 38 nM.
`COc1ccccc1Nc1nccc(-c2cnn3ncccc23)n1` gave an IC50 [1] of 137 nM.
In the case of `Cc1ccccc1Nc1nccc(-c2cnn3ncccc23)n1`, the IC50 [1] is reported as 64 nM.
In the case of `COc1cccc(Nc2nccc(-c3cnn4ncccc34)n2)c1` [PYRAZOLOPYRIDAZINE 1], the IC50 [1] is reported as 12 nM.
With `Cc1cccc(Nc2nccc(-c3cnn4ncccc34)n2)c1` the Kd [4] was 8.9 nM and the IC50 [1] was 7 nM.
In the case of `Cc1cccc(N(C)c2nccc(-c3cnn4ncccc34)n2)c1`, the efflux ratio [5] is reported as 0.96, the solubility thermodynamic [6] is reported as 10 µg/mL (≈ 31.6 µM) and the inhibition [7] is reported as 4%. It also gave a microsomal CLint [8] of 75 µL/min/mg, a Papp A→B [9] of 20.9 ×10⁻⁶ cm/s and an inhibition [10] of 12%. It also gave an inhibition [11] of 65%, an inhibition [12] of 19% and an inhibition [13] of 59%. The Papp B→A [14] was 20.1 ×10⁻⁶ cm/s, the microsomal CLint [15] was 805 µL/min/mg and the inhibition [16] was 0%. The inhibition [17] was 6%, the IC50 [1] was 76 nM and the inhibition [18] was 59%.
In the case of `CN(c1ccccc1)c1nccc(-c2cnn3ncccc23)n1`, the inhibition [2] is reported as 79%, the inhibition [3] is reported as 33% and the IC50 [1] is reported as 186 nM.
`N#Cc1cccc(Nc2nccc(-c3cnn4ncccc34)n2)c1` [GW778894X] showed an IC50 [1] of 5 nM.
